Experiments:
[1] = Growth inhibition of human UACC257 cells assessed as cell growth at 10^-5 M after 48 hrs by sulforhodamine B assay relative to control; format: functional; details: UACC-257, 48 h, read-out: Activity
In short: (§1)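 NCI primary screen across about 60 human tumour cell lines. Single dose of 10^-5 M, cultures incubated 48 h, end point by sulforhodamine B protein staining read spectrophotometrically. Results are given as percent growth of treated cells relative to untreated control cells.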

[2] = system: NCI-H226; assay: Growth inhibition of human NCI-H226 cells assessed as cell growth at 10^-5 M after 48 hrs by sulforhodamine B assay relative to control; format: functional; details: NCI-H226, 48 h, read-out: Activity
In short: (§2)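 NCI primary screen, one-dose format across about 60 human tumour cell lines. Single addition at 10^-5 M with 48 h incubation; SRB protein-binding dye end point read spectrophotometrically. Reported as percent growth of treated cells versus untreated controls.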

[3] = system: NCI-H522; assay: Growth inhibition of human NCI-H522 cells assessed as cell growth at 10^-5 M after 48 hrs by sulforhodamine B assay relative to control; format: functional; details: NCI-H522, 48 h, read-out: Activity; in short: as §2
[4] = system: U-251; assay: Growth inhibition of human U251 cells assessed as cell growth at 10^-5 M after 48 hrs by sulforhodamine B assay relative to control; format: functional; details: U-251, 48 h, read-out: Activity; in short: as §1
[5] = system: Rattus norvegicus; assay: Antiinflammatory activity in albino rat assessed as inhibition of carrageenan-induced paw edema at 0.28 mmol/kg, po administered 30 mins prior to carrageenan-challenge measured after 5 hrs relative to control; format: functional
In short: (§3)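 Male albino rats in groups of four were fasted 24 h with water allowed. Dosing was oral at 0.28 mmol/kg, suspended in 0.5% w/v CMC; controls got CMC alone. After 30 min, 0.1 ml of 1% carrageenan in saline went subplantar into the right hind paw and saline into the left. Paw thickness was read by caliper before and at 1–5 h. % inhibition = [(VR−VL)control−(VR−VL)treated]/(VR−VL)control ×100. Mean ± SEM, n = 4, one-way ANOVA vs control.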

[6] = system: BT-549; assay: Growth inhibition of human BT549 cells assessed as cell growth at 10^-5 M after 48 hrs by sulforhodamine B assay relative to control; format: functional; details: BT-549, 48 h, read-out: Activity
In short: (§4)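 NCI ~60 human tumour cell line screen. Single concentration of 10^-5 M added to cultures for 48 h. End point by sulforhodamine B protein staining read spectrophotometrically. Percent growth relative to untreated control cells.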

[7] = system: Rattus norvegicus; assay: Antiinflammatory activity in albino rat assessed as inhibition of carrageenan-induced paw edema at 0.28 mmol/kg, po administered 30 mins prior to carrageenan-challenge measured after 1 hr relative to control; format: functional; in short: as §3
[8] = system: UACC-62; assay: Growth inhibition of human UACC62 cells assessed as cell growth at 10^-5 M after 48 hrs by sulforhodamine B assay relative to control; format: functional; details: UACC-62, 48 h, read-out: Activity; in short: as §1
[9] = Growth inhibition of human OVCAR4 cells assessed as cell growth at 10^-5 M after 48 hrs by sulforhodamine B assay relative to control; format: functional; details: OVCAR-4, 48 h, read-out: Activity; in short: as §2
[10] = system: Rattus norvegicus; assay: Antiinflammatory activity in albino rat assessed as inhibition of carrageenan-induced paw edema at 0.28 mmol/kg, po administered 30 mins prior to carrageenan-challenge measured after 4 hrs relative to control; format: functional; in short: as §3
[11] = system: MOLT-4; assay: Growth inhibition of human MOLT4 cells assessed as cell growth at 10^-5 M after 48 hrs by sulforhodamine B assay relative to control; format: functional; details: MOLT-4, 48 h, read-out: Activity; in short: as §2
[12] = system: KM12; assay: Growth inhibition of human KM12 cells assessed as cell growth at 10^-5 M after 48 hrs by sulforhodamine B assay relative to control; format: functional; details: KM12, 48 h, read-out: Activity; in short: as §2
[13] = system: DU-145; assay: Growth inhibition of human DU145 cells assessed as cell growth at 10^-5 M after 48 hrs by sulforhodamine B assay relative to control; format: functional; details: DU-145, 48 h, read-out: Activity; in short: as §4
[14] = Induction of nitric oxide release in phosphate buffer at 10^-4 M at pH 7.4 after 4 hrs by Griess colorimetric method in presence of N-acetylcysteine; format: physicochemical; details: pH 7.4, 4 h, 100 µM
In short: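 Final drug concentration 10^-4 M, added from DMF into 1:1 50 mM phosphate buffer (pH 7.4)/MeOH containing 5 × 10^-4 M N-acetylcysteine, at 37 °C. Nitrite read with Griess reagent after 10 min at room temperature, absorbance at 546 nm. Calibration with sodium nitrite standards (10–80 nmol/ml). Reported as mol NO per mol, n = 4 reaction mixtures.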

[15] = system: COLO 205; assay: Growth inhibition of human COLO205 cells assessed as cell growth at 10^-5 M after 48 hrs by sulforhodamine B assay relative to control; format: functional; details: COLO 205, 48 h, read-out: Activity; in short: as §4
[16] = system: IGROV-1; assay: Growth inhibition of human IGROV1 cells assessed as cell growth at 10^-5 M after 48 hrs by sulforhodamine B assay relative to control; format: functional; details: IGROV-1, 48 h, read-out: Activity; in short: as §4
[17] = system: SR; assay: Growth inhibition of human SR cells assessed as cell growth at 10^-5 M after 48 hrs by sulforhodamine B assay relative to control; format: functional; details: read-out: Activity; in short: as §1
[18] = system: MCF7; assay: Growth inhibition of human MCF7 cells assessed as cell growth at 10^-5 M after 48 hrs by sulforhodamine B assay relative to control; format: functional; details: MCF7, 48 h, read-out: Activity; in short: as §2
[19] = Induction of nitric oxide release in HCl buffer at 10^-4 M at pH 1 after 1 hr by Griess colorimetric method in presence of N-acetylcysteine; format: physicochemical; details: pH 1, 1 h, 100 µM
In short: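 Same Griess nitrite procedure at 10^-4 M final drug with N-acetylcysteine at 37 °C, but with 0.1 N HCl (pH 1) in place of the pH 7.4 phosphate buffer. Absorbance at 546 nm against a sodium nitrite calibration curve.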

[20] = Growth inhibition of human UO31 cells assessed as cell growth at 10^-5 M after 48 hrs by sulforhodamine B assay relative to control; format: functional; details: UO-31, 48 h, read-out: Activity; in short: as §1
[21] = system: HL-60(TB); assay: Growth inhibition of human HL-60(TB) cells assessed as cell growth at 10^-5 M after 48 hrs by sulforhodamine B assay relative to control; format: functional; details: HL-60, 48 h, read-out: Activity
In short: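 NCI primary screen across about 60 human tumour cell lines. Single dose of 10^-5 M, 48 h incubation, sulforhodamine B protein-dye end point read spectrophotometrically. Reported as percent growth of treated cells versus untreated control cells.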

[22] = Growth inhibition of human HCC2998 cells assessed as cell growth at 10^-5 M after 48 hrs by sulforhodamine B assay relative to control; format: functional; details: HCC 2998, 48 h, read-out: Activity; in short: as §4
[23] = system: HT-29; assay: Growth inhibition of human HT-29 cells assessed as cell growth at 10^-5 M after 48 hrs by sulforhodamine B assay relative to control; format: functional; details: HT-29, 48 h, read-out: Activity; in short: as §4
[24] = system: MDA-MB-435; assay: Growth inhibition of human MDA-MB-435 cells assessed as cell growth at 10^-5 M after 48 hrs by sulforhodamine B assay relative to control; format: functional; details: MDA-MB-435, 48 h, read-out: Activity; in short: as §2

| Structure (SMILES) | growth at 10 µM [1] [%] | growth at 10 µM [2] [%] | growth at 10 µM [3] [%] | growth at 10 µM [4] [%] | inhibition in vivo at 280 µmol/kg [5] [%] | growth at 10 µM [6] [%] | inhibition in vivo at 280 µmol/kg [7] [%] | growth at 10 µM [8] [%] | growth at 10 µM [9] [%] | inhibition in vivo at 280 µmol/kg [10] [%] | growth at 10 µM [11] [%] | growth at 10 µM [12] [%] | growth at 10 µM [13] [%] | Activity [14] [mol/mol] | growth at 10 µM [15] [%] | growth at 10 µM [16] [%] | growth at 10 µM [17] [%] | growth at 10 µM [18] [%] | Activity [19] | growth at 10 µM [20] [%] | also measured |
| --- | --- | --- | --- | --- | --- | --- | --- | --- | --- | --- | --- | --- | --- | --- | --- | --- | --- | --- | --- | --- | --- |
| C/C(=N\O)c1ccc(NC(=O)CSc2nnc(-c3ccccc3)n2-c2ccccc2)cc1 | 81.8 | 72.4 | 53.3 | 63.6 | 66 | 75.3 | 50 | 76.7 | 86.2 | 67 | 95.2 | 83.1 | 67.9 | 0.23 | 91.1 | 81.4 | 106 | 62.5 | Not Active | 90.6 | growth at 10 µM [21]: 90.4%; growth at 10 µM [22]: 28.6%; growth at 10 µM [23]: 73.3%; growth at 10 µM [24]: 118% |
| COc1ccc(-c2nnc(SCC(=O)Nc3ccc(/C(C)=N/O)cc3)n2-c2ccccc2)cc1OC | 91.8 | 81.9 | 35.3 | 34.4 | 76 | 65.2 | 57 | 82.8 | 103 | 79 | 91.7 | 106 | 88.3 | 0.39 | 99.1 | 70.9 | 95.4 | 69.2 | Not Active | 104 | growth at 10 µM [21]: 77.3%; growth at 10 µM [22]: 94%; growth at 10 µM [23]: 91.2%; growth at 10 µM [24]: 104% |

Reference: ChEMBL document CHEMBL3102806, “1,2,4-Triazole/oxime hybrids as new strategy for nitric oxide donors: Synthesis, anti-inflammatory, ulceroginicity and antiproliferative activities” (Eur J Med Chem, 2014)
